Measurements published in ChEMBL document CHEMBL4033781 (J Med Chem, 2018).
Active and inactive are the calls of the source. The calls are words filed in the database; no cut-off is given here.

Assays:
[1] = Apparent permeability from basolateral side to apical side in human Caco2 cells assessed as drug recovery at 1 uM after 60 mins by HPLC-MS analysis; format: ADME, cell-based; details: caco-2, 1 h
[2] = Apparent permeability from apical side to basolateral side in human Caco2 cells at 1 uM after 60 mins by HPLC-MS analysis; format: ADME, cell-based; details: caco-2, 1 h
Method in brief: (§1)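 Caco-2 monolayers were grown on Transwell filters, with test compound at 1 × 10^-6 M. Apical-to-basolateral flux was run at 37 °C with shaking, at pH 6.5 apical and pH 7.4 basolateral. Donor was sampled over 0–60 min and receiver at 60 min. Compound was quantified by full-scan HPLC-MS. Apparent permeability and percent recovery were derived from two determinations.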

MCF7 = experiment: Antiproliferative activity against human MCF7 cells up to 100 uM after 72 hrs by AlamarBlue assay; format: cell-based; details: mcf7, 72 h
[3] = biological target: Na+/K+ ATPase alpha-1/beta-1 (Rattus norvegicus, UniProt P06685+P07340); experiment: Inhibition of recombinant rat Na+/K+-ATPase alpha1/beta1 expressed in baculovirus infected insect Sf9 cell membranes using [gamma-32P]ATP as substrate preincubated for 20 mins followed by substrate addition measured after 30 mins by liquid scintillation counting
Method in brief: (§2)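 Rat α/β1 isoforms were expressed in baculovirus-infected Sf9 cells (72 h, 27 °C), washed in 10 mM imidazole-HCl pH 7.5 with 1 mM EGTA, and homogenised. Homogenates were assayed in 120 mM NaCl, 30 mM KCl, 3 mM MgCl₂, 0.2 mM EGTA and 30 mM Tris-HCl pH 7.4. Reactions were started with 2 mM γ[³²P]-ATP (final) and run 30 min at 37 °C. Released ³²Pi was extracted as phosphomolybdate into isobutanol and scintillation counted. Activity was taken as the 1 mM ouabain-sensitive fraction. IC50 came from single-site dose–response fits.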

[4] = Metabolic stability in monkey liver S9 fraction assessed as parent compound remaining at 1 uM after 60 mins relative to control; format: ADME, tissue-based, Macaca mulatta; details: rhesus monkey, s9, 1 h
Rattus norvegicus [5] = experiment: Inhibition of rat sperm total motility at 5 mg/kg administered daily via oral gavage for 6 to 12 days by SYTO staining based microscopic method relative to control; format: functional
Method in brief: (§3)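 Male rats were dosed daily by oral gavage, either at 5, 10 or 20 mg/kg for 3 days, or at 5 mg/kg for 3, 6, 9 or 12 days. Animals were then sacrificed and cauda epididymal sperm collected. Total and progressive motility were measured by CASA and compared with untreated controls. Values are mean ± SEM of three experiments.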

[6] = biological target: Na+/K+ ATPase alpha-3/beta-1 (Rattus norvegicus, UniProt P06687+P07340); experiment: Inhibition of recombinant rat Na+/K+-ATPase alpha3/beta1 expressed in baculovirus infected insect Sf9 cell membranes using [gamma-32P]ATP as substrate preincubated for 20 mins followed by substrate addition measured after 30 mins by liquid scintillation counting
Method in brief: as §2, with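 “counted.” for “counted. Activity was taken as the 1 mM ouabain-sensitive fraction.”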

Rattus norvegicus [7] = experiment: Inhibition of rat sperm movement at 20 mg/kg administered via oral gavage for 3 days by SYTO staining based microscopic method relative to control; format: functional; details: 72 h; method in brief: as §3
Liver [8] = experiment: Metabolic stability in rat liver S9 fraction assessed as parent compound remaining at 1 uM after 60 mins relative to control; format: ADME, tissue-based; details: s9, 1 h
[9] = Apparent permeability from basolateral side to apical side in human Caco2 cells at 1 uM after 60 mins by HPLC-MS analysis; format: ADME, cell-based; details: caco-2, 1 h
[10] = biological target: T1, Voltage-gated inwardly rectifying potassium channel KCNH2 (Homo sapiens, UniProt Q12809); experiment: Displacement of Tracer Red from human ERG expressed in cell membranes up to 60 uM by fluorescence polarization assay
Method in brief: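 Competitive fluorescence polarization displacement of a fluorescently tagged hERG ligand used membranes from cells stably expressing hERG. Compounds were tested up to 60 μM.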

Rattus norvegicus [11] = experiment: Inhibition of rat sperm total motility at 5 mg/kg administered daily via oral gavage for 3 days by SYTO staining based microscopic method; format: functional, organism-based; method in brief: as §3
Liver [12] = experiment: Metabolic stability in mouse liver S9 fraction assessed as parent compound remaining at 1 uM after 60 mins relative to control; format: ADME, tissue-based; details: s9, 1 h
Liver [13] = experiment: Metabolic stability in human liver S9 fraction assessed as parent compound remaining at 1 uM after 60 mins relative to control; format: ADME, tissue-based; details: s9, 1 h
Rattus norvegicus [14] = experiment: Inhibition of rat sperm progressive motility at 5 mg/kg administered daily via oral gavage for 6 to 12 days by SYTO staining based microscopic method relative to control; format: functional; method in brief: as §3
Rattus norvegicus [15] = experiment: Inhibition of rat sperm progressive motility at 5 mg/kg administered daily via oral gavage for 3 days by SYTO staining based microscopic method; format: functional, organism-based; method in brief: as §3
Liver [16] = experiment: Metabolic stability in dog liver S9 fraction assessed as parent compound remaining at 1 uM after 60 mins relative to control; format: ADME, tissue-based, Canis lupus familiaris; details: s9, 1 h
[17] = Apparent permeability from apical side to basolateral side in human Caco2 cells assessed as drug recovery at 1 uM after 60 mins by HPLC-MS analysis; format: ADME, cell-based; details: caco-2, 1 h; method in brief: as §1
[18] = biological target: Sodium/potassium-transporting ATPase subunit alpha-4 (Rattus norvegicus) (UniProt Q64541); experiment: Inhibition of Na+/K+-ATPase alpha4 in Long Evans rat cauda epididymis sperm assessed as reduction in total sperm motility at 10^-12 to 10^-4 M after 1 hr by SYTO staining based microscopic method
[19] = biological target: Sodium/potassium-transporting ATPase subunit alpha-4 (Rattus norvegicus) (UniProt Q64541); experiment: Inhibition of Na+/K+-ATPase alpha4 in Long Evans rat cauda epididymis sperm assessed as reduction in sperm beat cross frequency at 10^-12 to 10^-4 M after 1 hr by SYTO staining based microscopic method
[20] = biological target: Sodium/potassium-transporting ATPase subunit alpha-4 (Rattus norvegicus) (UniProt Q64541); experiment: Inhibition of Na+/K+-ATPase alpha4 in Long Evans rat cauda epididymis sperm assessed as reduction in sperm progressive motility at 10^-12 to 10^-4 M after 1 hr by SYTO staining based microscopic method
[21] = biological target: Sodium/potassium-transporting ATPase subunit alpha-4 (Rattus norvegicus) (UniProt Q64541); experiment: Inhibition of Na+/K+-ATPase alpha4 in Long Evans rat cauda epididymis sperm assessed as reduction in sperm curvilinear velocity at 10^-12 to 10^-4 M after 1 hr by SYTO staining based microscopic method
[22] = biological target: Sodium/potassium-transporting ATPase subunit alpha-4 (Rattus norvegicus) (UniProt Q64541); experiment: Inhibition of Na+/K+-ATPase alpha4 in Long Evans rat cauda epididymis sperm assessed as reduction in sperm motility at 10^-8 M preincubated for 1 hr followed by compound washout measured up to 2 hrs by SYTO staining based microscopic method
Method in brief: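 Rat cauda epididymal sperm in modified Tyrode's medium were treated with or without compound. Motility was measured by SYTO 21/CASA before and after three washes in modified Tyrode's medium, at times up to 2 h. Values are mean ± SEM of three determinations.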

[23] = biological target: Na+/K+ ATPase alpha-2/beta-1 (Rattus norvegicus, UniProt P06686+P07340); experiment: Inhibition of recombinant rat Na+/K+-ATPase alpha2/beta1 expressed in baculovirus infected insect Sf9 cell membranes using [gamma-32P]ATP as substrate preincubated for 20 mins followed by substrate addition measured after 30 mins by liquid scintillation counting
Method in brief: as §2, with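 “counted.” for “counted. Activity was taken as the 1 mM ouabain-sensitive fraction.”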

[24] = biological target: Sodium/potassium-transporting ATPase subunit alpha-4 (Rattus norvegicus) (UniProt Q64541); experiment: Inhibition of Na+/K+-ATPase alpha4 in Long Evans rat cauda epididymis sperm assessed as reduction in sperm straight line velocity at 10^-12 to 10^-4 M after 1 hr by SYTO staining based microscopic method
[25] = biological target: Sodium/potassium-transporting ATPase subunit alpha-4 (Rattus norvegicus) (UniProt Q64541); experiment: Inhibition of Na+/K+-ATPase alpha4 in Long Evans rat cauda epididymis sperm assessed as reduction in sperm average path linearity at 10^-12 to 10^-4 M after 1 hr by SYTO staining based microscopic method
[26] = biological target: Sodium/potassium-transporting ATPase subunit alpha-4 (Rattus norvegicus) (UniProt Q64541); experiment: Inhibition of Na+/K+-ATPase alpha4 in Long Evans rat cauda epididymis sperm assessed as reduction in sperm average path velocity at 10^-12 to 10^-4 M after 1 hr by SYTO staining based microscopic method
[27] = biological target: T1, Voltage-gated inwardly rectifying potassium channel KCNH2; experiment: Displacement of Tracer Red from human ERG expressed in cell membranes by fluorescence polarization assay
Method in brief: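 Competitive fluorescence polarization binding assay using membranes from cells stably expressing hERG, measuring displacement of a fluorescently tagged hERG ligand. Test compounds were run at concentrations up to 60 μM.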

T1 sequence (Q12809 whole entry): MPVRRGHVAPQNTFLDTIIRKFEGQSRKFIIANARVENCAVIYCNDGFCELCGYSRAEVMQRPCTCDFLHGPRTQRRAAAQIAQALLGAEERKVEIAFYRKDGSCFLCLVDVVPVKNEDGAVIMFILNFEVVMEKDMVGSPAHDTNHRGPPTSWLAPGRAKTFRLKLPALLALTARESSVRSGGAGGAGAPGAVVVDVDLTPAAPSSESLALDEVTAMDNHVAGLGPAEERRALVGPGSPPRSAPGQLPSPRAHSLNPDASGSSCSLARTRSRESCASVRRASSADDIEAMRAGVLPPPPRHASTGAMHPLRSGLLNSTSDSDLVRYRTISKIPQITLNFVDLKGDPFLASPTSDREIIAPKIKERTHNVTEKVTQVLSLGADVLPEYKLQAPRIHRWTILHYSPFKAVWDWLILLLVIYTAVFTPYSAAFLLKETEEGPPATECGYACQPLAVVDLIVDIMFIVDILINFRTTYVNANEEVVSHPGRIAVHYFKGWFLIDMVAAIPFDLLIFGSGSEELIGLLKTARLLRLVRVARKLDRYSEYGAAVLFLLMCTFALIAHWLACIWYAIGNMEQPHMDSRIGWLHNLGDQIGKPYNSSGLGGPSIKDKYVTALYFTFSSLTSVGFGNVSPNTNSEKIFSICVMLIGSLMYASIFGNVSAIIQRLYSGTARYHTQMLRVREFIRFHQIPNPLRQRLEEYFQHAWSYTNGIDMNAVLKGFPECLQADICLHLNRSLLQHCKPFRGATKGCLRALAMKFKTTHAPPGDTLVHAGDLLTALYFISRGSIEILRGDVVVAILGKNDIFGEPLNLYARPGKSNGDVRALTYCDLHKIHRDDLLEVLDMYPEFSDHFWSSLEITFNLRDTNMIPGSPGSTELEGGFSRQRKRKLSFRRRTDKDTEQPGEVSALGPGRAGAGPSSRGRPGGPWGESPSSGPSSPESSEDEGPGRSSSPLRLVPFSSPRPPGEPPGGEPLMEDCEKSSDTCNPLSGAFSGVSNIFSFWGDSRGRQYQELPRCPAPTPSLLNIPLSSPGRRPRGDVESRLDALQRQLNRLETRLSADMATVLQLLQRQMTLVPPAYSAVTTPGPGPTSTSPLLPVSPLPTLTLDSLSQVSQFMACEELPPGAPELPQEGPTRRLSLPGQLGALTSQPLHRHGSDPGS
Chain of Sodium/potassium-transporting ATPase subunit alpha-4 (Rattus norvegicus) (Q64541 whole entry): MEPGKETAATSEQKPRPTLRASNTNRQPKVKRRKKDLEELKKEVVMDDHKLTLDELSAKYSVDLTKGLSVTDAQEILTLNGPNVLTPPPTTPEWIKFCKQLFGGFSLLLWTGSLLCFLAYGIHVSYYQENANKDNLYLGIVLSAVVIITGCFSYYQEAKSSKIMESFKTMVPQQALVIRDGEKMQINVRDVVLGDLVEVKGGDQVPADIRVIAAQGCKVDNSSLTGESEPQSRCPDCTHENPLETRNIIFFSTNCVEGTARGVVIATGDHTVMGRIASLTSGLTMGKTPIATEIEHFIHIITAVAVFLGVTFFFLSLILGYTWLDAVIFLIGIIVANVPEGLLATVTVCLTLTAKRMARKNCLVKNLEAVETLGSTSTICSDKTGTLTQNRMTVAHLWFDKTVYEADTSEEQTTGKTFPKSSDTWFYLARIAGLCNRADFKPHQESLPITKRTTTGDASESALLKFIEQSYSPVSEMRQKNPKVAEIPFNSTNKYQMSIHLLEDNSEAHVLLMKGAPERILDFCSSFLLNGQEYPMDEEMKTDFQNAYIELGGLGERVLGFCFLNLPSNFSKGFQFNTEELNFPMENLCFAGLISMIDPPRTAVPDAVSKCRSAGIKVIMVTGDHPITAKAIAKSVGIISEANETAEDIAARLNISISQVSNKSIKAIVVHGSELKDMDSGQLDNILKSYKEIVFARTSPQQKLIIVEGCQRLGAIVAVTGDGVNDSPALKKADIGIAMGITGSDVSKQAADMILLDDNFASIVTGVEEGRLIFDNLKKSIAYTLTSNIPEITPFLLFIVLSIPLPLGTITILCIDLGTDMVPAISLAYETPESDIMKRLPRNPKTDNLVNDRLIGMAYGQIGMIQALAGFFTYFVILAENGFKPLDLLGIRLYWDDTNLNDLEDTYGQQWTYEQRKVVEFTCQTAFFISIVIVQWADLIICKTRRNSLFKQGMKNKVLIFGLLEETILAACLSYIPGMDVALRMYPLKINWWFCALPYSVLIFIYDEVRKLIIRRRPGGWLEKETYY

SMILES | Activity (MCF7) | IC50 [3] [µM] | IC50 [6] [µM] | inhibition (INH) [10] | inhibition [18] | inhibition [19] | inhibition [20] | inhibition [21] | inhibition [22] | IC50 [23] [µM] | inhibition [24] | inhibition [25] | inhibition [26] | also measured
C[C@]12C[C@@H](O)[C@H]3[C@@H](CC[C@]4(O)C[C@@H](O)C[C@@H](O)[C@]34CO)[C@@]1(O)CC[C@@H]2c1cn(Cc2ccccc2)nn1 | Non-Toxic | > 100 | > 100 | Not Active |  |  |  |  |  |  |  |  |  | Drug recovery [1]: 98%; Papp [2]: < 0.2 ×10⁻⁶ cm/s; Stability [4]: 89%; inhibition in vivo at 5 mg/kg (Rattus norvegicus [5]): 40%; inhibition in vivo at 20 mg/kg (Rattus norvegicus [7]): 50%; Stability (Liver [8]): 95%; Papp [9]: 0.3 ×10⁻⁶ cm/s; inhibition (Rattus norvegicus [11]): Active; Stability (Liver [12]): 76%; Stability (Liver [13]): 107%; inhibition in vivo at 5 mg/kg (Rattus norvegicus [14]): 50%; inhibition (Rattus norvegicus [15]): Active; Stability (Liver [16]): 99%; Drug recovery [17]: 94%
COCO[C@H]1C[C@H]2OC(C)(C)OC[C@]23[C@@H]2[C@@H](CC[C@]3(O)C1)[C@@]1(OCOC)CC[C@H](CO)[C@@]1(C)C[C@H]2OCOC | Non-Toxic | > 100 | > 100 | Not Active | Active | Active | Active | Active | Active | 6.6 | Active | Active | Active | 
COCO[C@@H]1[C@H]2OC(C)(C)O[C@H]2[C@H](O[C@H]2C[C@H]3OC(C)(C)OC[C@]34[C@@H]3[C@@H](CC[C@]4(O)C2)[C@@]2(O)CC[C@H](CO)[C@@]2(C)C[C@H]3OCOC)O[C@H]1C | Non-Toxic | > 100 | > 100 | Not Active | Active | Active | Active | Active | Active | > 100 | Active | Active | Active | 
C[C@@H]1O[C@@H](O[C@H]2C[C@@H](O)[C@]3(CO)[C@H]4[C@H](O)C[C@]5(C)[C@@H](C6=CC(=O)OC6)CC[C@]5(O)[C@@H]4CC[C@]3(O)C2)[C@H](O)[C@H](O)[C@H]1O [OUABAIN] |  |  |  |  |  |  |  |  |  |  |  |  |  | IC50 [27]: 5.8 µM
